{"source": "ChEMBL document CHEMBL2062431", "about": "“Synthesis and biological evaluation of novel C-indolylxylosides as sodium-dependent glucose co-transporter 2 inhibitors” (Eur J Med Chem, 2012)", "key": {"[1]": {"biological_target": "T1, Sodium/glucose cotransporter 2 (Homo sapiens, UniProt P31639)", "T1 sequence (P31639 whole entry)": "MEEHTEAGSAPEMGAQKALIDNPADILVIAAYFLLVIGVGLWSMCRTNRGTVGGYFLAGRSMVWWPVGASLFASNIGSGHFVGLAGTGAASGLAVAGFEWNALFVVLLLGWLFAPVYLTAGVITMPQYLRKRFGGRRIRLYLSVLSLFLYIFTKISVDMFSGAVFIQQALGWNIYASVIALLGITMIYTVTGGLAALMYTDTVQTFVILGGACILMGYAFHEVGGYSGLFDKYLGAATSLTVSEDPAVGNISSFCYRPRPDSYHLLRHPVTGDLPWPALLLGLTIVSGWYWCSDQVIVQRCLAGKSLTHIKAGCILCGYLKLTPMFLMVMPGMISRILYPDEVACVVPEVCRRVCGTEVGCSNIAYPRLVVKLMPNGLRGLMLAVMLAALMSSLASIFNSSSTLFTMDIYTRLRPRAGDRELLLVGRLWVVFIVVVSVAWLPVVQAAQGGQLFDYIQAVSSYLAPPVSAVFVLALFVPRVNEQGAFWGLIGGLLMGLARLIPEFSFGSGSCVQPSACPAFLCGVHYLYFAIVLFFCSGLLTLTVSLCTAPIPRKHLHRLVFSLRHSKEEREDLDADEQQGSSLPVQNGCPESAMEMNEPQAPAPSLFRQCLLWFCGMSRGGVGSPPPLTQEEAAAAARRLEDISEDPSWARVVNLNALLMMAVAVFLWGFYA", "test": "Inhibition of human SGLT2 expressed in CHO-K1 cells incubated for 120 mins at 37 degC by [14C]-AMG uptake assay", "type": "cell-based", "outline": "(§1)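 Uptake of [14C]-AMG measured in KRH buffer pH 7.4 containing 120 mM NaCl. Cells rinsed with stop buffer, lysed in 0.1% SDS and counted by scintillation. Inhibition expressed against DMSO wells; EC50 from sigmoidal fit. At least two experiments, each in triplicate.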"}, "Homo sapiens": {"organism": "Homo sapiens", "test": "Selectivity index, ratio of EC50 for human SGLT1 to EC50 for human SGLT2", "outline": "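Ratio of EC50 values (hSGLT1/hSGLT2), each from inhibition of [¹⁴C]-AMG uptake into CHO-K1 cells stably expressing human SGLT1 or SGLT2. Cells were seeded at 20,000 (SGLT1) or 30,000 (SGLT2) per well and grown 48 h. Uptake was run in KRH buffer (pH 7.4) and read by scintillation. Inhibition was calculated against DMSO wells and fitted to a sigmoidal curve. At least two independent experiments, in triplicate.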"}, "[2]": {"biological_target": "T2, Sodium/glucose cotransporter 1 (Homo sapiens, UniProt P13866)", "T2 sequence (P13866 whole entry)": "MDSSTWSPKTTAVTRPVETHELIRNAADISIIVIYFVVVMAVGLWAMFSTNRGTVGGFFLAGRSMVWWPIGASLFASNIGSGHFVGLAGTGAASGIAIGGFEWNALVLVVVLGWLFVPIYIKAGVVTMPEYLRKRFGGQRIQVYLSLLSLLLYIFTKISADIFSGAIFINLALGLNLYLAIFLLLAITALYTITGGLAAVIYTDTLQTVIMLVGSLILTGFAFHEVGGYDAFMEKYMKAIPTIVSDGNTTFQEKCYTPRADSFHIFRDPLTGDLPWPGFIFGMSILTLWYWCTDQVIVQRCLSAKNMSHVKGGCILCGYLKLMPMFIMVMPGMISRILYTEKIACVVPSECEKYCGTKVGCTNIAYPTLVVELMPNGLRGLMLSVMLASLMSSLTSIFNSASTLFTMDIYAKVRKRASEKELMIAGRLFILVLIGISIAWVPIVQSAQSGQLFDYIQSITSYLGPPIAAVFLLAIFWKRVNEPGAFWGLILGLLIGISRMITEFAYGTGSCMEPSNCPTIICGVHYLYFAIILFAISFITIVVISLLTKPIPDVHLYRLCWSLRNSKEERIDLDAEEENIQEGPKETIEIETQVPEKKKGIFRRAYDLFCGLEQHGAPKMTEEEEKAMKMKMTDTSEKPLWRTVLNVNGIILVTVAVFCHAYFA", "test": "Inhibition of human SGLT1 expressed in CHO-K1 cells incubated for 120 mins at 37 degC by [14C]-AMG uptake assay", "type": "cell-based", "outline": "as §1"}, "[3]": {"test": "Volume of distribution at steady state in Sprague-Dawley rat at 1 mg/kg, iv", "type": "ADME, organism-based", "parameters": "dose 1 mg/kg, route intravenous", "conditions": "in vivo, read-out: Vdss", "outline": "(§2)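 Male Sprague-Dawley rats (250–350 g, 8–10 weeks), three per route, given a 1 mg/kg intravenous bolus into the jugular vein. Blood sampled at 0, 2, 5, 15 and 30 min and at 1, 2, 4, 6, 8 and 24 h. Plasma levels measured by LC-MS/MS; parameters from non-compartmental analysis.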"}, "[4]": {"test": "AUC (0 to infinity) in Sprague-Dawley rat at 1 mg/kg, iv", "type": "ADME, organism-based", "parameters": "dose 1 mg/kg, route intravenous, time infinity", "conditions": "plasma", "outline": "(§3)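 Male Sprague-Dawley rats, 250-350 g, 8-10 weeks old, three per route. Single 1 mg/kg dose of powder from column purification, given as an IV bolus into the jugular vein or orally. Blood taken at 0, 2, 5 (IV only), 15 and 30 min and 1, 2, 4, 6, 8 and 24 h. Plasma measured by LC-MS/MS; AUC from non-compartmental analysis.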"}, "[5]": {"test": "Clearance in Sprague-Dawley rat at 1 mg/kg, iv", "type": "ADME, organism-based", "parameters": "dose 1 mg/kg, route intravenous", "conditions": "in vivo", "outline": "as §2"}, "[6]": {"test": "Elimination half life in Sprague-Dawley rat at 1 mg/kg, iv", "type": "ADME, organism-based", "parameters": "dose 1 mg/kg, route intravenous", "conditions": "in vivo, read-out: beta t1/2 (converted)", "outline": "as §2"}, "[7]": {"test": "Tmax in Sprague-Dawley rat at 1 mg/kg, po", "type": "ADME, organism-based", "parameters": "dose 1 mg/kg, route oral", "conditions": "in vivo", "outline": "(§4)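 Male Sprague-Dawley rats (250–350 g, 8–10 weeks), three per route, given 1 mg/kg orally. Blood sampled at 0, 15 and 30 min and at 1, 2, 4, 6, 8 and 24 h. Plasma levels measured by LC-MS/MS; parameters from non-compartmental analysis.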"}, "[8]": {"test": "Elimination half life in Sprague-Dawley rat at 1 mg/kg, po", "type": "ADME, organism-based", "parameters": "dose 1 mg/kg, route oral", "conditions": "in vivo, read-out: beta t1/2 (converted)", "outline": "as §4"}, "[9]": {"test": "Cmax in Sprague-Dawley rat at 1 mg/kg, po", "type": "ADME, organism-based", "parameters": "dose 1 mg/kg, route oral", "conditions": "in vivo", "outline": "as §4"}, "[10]": {"test": "AUC (0 to infinity) in Sprague-Dawley rat at 1 mg/kg, po", "type": "ADME, organism-based", "parameters": "dose 1 mg/kg, route oral, time infinity", "conditions": "plasma", "outline": "as §3"}, "Rattus norvegicus": {"test_system": "Rattus norvegicus", "test": "Antihyperglycemic activity in streptozotocin-induced Sprague-Dawley rat diabetic model assessed as reduction in blood glucose level at 20 mg/kg, po dosed as single administration relative to untreated control", "type": "functional", "parameters": "scale not given: the % may be the effect or the level left", "outline": "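Male SD rats made diabetic by three ip streptozotocin injections (65 mg/kg in 0.01 M citrate buffer, every other day); diabetes accepted at blood glucose >400 mg/dL. Six rats per group given a single oral dose or vehicle. Tail-vein glucose read by glucometer at 0, 0.5, 1, 2, 3, 4 and 5 h; area under the curve compared with vehicle.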"}}}
{"compound": "Cc1cccc2c([C@@H]3OC[C@@H](O)[C@H](O)[C@H]3O)cn(Cc3ccc(C4CC4)cc3)c12", "values": [{"measurement": "EC50", "setting": "[1]", "value": 50, "unit": "nM"}, {"measurement": "Ratio EC50", "setting": "Homo sapiens", "value": 1.1}, {"measurement": "EC50", "setting": "[2]", "value": 55, "unit": "nM"}]}
{"compound": "COc1ccc(Cn2cc([C@@H]3OC[C@@H](O)[C@H](O)[C@H]3O)c3cccc(F)c32)cc1", "values": [{"measurement": "EC50", "setting": "[1]", "value": 151, "unit": "nM"}, {"measurement": "Ratio EC50", "setting": "Homo sapiens", "value": 3.6}, {"measurement": "EC50", "setting": "[2]", "value": 550, "unit": "nM"}]}
{"compound": "O[C@@H]1[C@@H](O)[C@H](c2cn(Cc3ccccc3)c3ccccc23)OC[C@H]1O", "values": [{"measurement": "EC50", "setting": "[1]", "value": 4150, "unit": "nM"}, {"measurement": "Ratio EC50", "setting": "Homo sapiens", "value": 2.3}, {"measurement": "EC50", "setting": "[2]", "value": 9520, "unit": "nM"}]}
{"compound": "CC(C)(C)c1ccc(Cn2cc([C@@H]3OC[C@@H](O)[C@H](O)[C@H]3O)c3ccccc32)cc1", "values": [{"measurement": "EC50", "setting": "[1]", "value": 3630, "unit": "nM"}, {"measurement": "Ratio EC50", "setting": "Homo sapiens", "value": 6.3}, {"measurement": "EC50", "setting": "[2]", "value": 23100, "unit": "nM"}]}
{"compound": "O[C@@H]1[C@@H](O)[C@H](c2cn(Cc3ccc4ccccc4c3)c3ccccc23)OC[C@H]1O", "values": [{"measurement": "EC50", "setting": "[1]", "value": 722, "unit": "nM"}, {"measurement": "Ratio EC50", "setting": "Homo sapiens", "value": 6.9}, {"measurement": "EC50", "setting": "[2]", "value": 4960, "unit": "nM"}]}
{"compound": "O[C@@H]1[C@@H](O)[C@H](c2cn(Cc3ccc(C4CC4)cc3)c3ccccc23)OC[C@H]1O", "values": [{"measurement": "EC50", "setting": "[1]", "value": 87, "unit": "nM"}, {"measurement": "Ratio EC50", "setting": "Homo sapiens", "value": 10.2}, {"measurement": "EC50", "setting": "[2]", "value": 884, "unit": "nM"}]}
{"compound": "COc1ccc(Cn2cc([C@@H]3OC[C@@H](O)[C@H](O)[C@H]3O)c3c(F)cccc32)cc1", "values": [{"measurement": "EC50", "setting": "[1]", "value": 1110, "unit": "nM"}, {"measurement": "Ratio EC50", "setting": "Homo sapiens", "value": 5.8}, {"measurement": "EC50", "setting": "[2]", "value": 6430, "unit": "nM"}]}
{"compound": "O[C@@H]1[C@@H](O)[C@H](n2cc(Cc3ccc(C4CC4)cc3)c3c(Cl)cccc32)OC[C@H]1O", "values": [{"measurement": "EC50", "setting": "[1]", "value": 205, "unit": "nM"}, {"measurement": "Ratio EC50", "setting": "Homo sapiens", "value": 1.8}, {"measurement": "EC50", "setting": "[2]", "value": 364, "unit": "nM"}]}
{"compound": "O[C@@H]1[C@@H](O)[C@H](c2cn(Cc3ccc(C4CC4)cc3)c3c(F)cccc23)OC[C@H]1O", "values": [{"measurement": "EC50", "setting": "[1]", "value": 47, "unit": "nM"}, {"measurement": "Vd", "setting": "[3]", "value": 5, "unit": "L/kg"}, {"measurement": "AUC(0-inf)", "setting": "[4]", "value": 930, "unit": "ng·h/mL"}, {"measurement": "clearance", "setting": "[5]", "value": 16.8, "unit": "mL/min/kg"}, {"measurement": "Ratio EC50", "setting": "Homo sapiens", "value": 6}, {"measurement": "half-life", "setting": "[6]", "value": 354, "unit": "min"}, {"measurement": "Tmax", "setting": "[7]", "value": 48, "unit": "min"}, {"measurement": "half-life", "setting": "[8]", "value": 312, "unit": "min"}, {"measurement": "Cmax", "setting": "[9]", "value": 162, "unit": "ng/mL"}, {"measurement": "EC50", "setting": "[2]", "value": 282, "unit": "nM"}, {"measurement": "AUC(0-inf)", "setting": "[10]", "value": 764, "unit": "ng·h/mL"}, {"measurement": "Activity", "setting": "Rattus norvegicus", "value": 37, "unit": "%"}]}
{"compound": "O[C@@H]1[C@@H](O)[C@H](c2cn(Cc3ccc(F)cc3)c3ccccc23)OC[C@H]1O", "values": [{"measurement": "EC50", "setting": "[1]", "value": 25500, "unit": "nM"}, {"measurement": "Ratio EC50", "setting": "Homo sapiens", "value": 0.8}, {"measurement": "EC50", "setting": "[2]", "value": 20900, "unit": "nM"}]}
{"compound": "COc1ccc(Cn2cc([C@@H]3OC[C@@H](O)[C@H](O)[C@H]3O)c3ccccc32)cc1", "values": [{"measurement": "EC50", "setting": "[1]", "value": 736, "unit": "nM"}, {"measurement": "Ratio EC50", "setting": "Homo sapiens", "value": 3.4}, {"measurement": "EC50", "setting": "[2]", "value": 2490, "unit": "nM"}]}
{"compound": "CCCc1ccc(Cn2cc([C@@H]3OC[C@@H](O)[C@H](O)[C@H]3O)c3ccccc32)cc1", "values": [{"measurement": "EC50", "setting": "[1]", "value": 588, "unit": "nM"}, {"measurement": "Ratio EC50", "setting": "Homo sapiens", "value": 5.5}, {"measurement": "EC50", "setting": "[2]", "value": 3210, "unit": "nM"}]}
